The test system of this data set is MS2 coat protein. Briefly: apparent Kd, MS2 coat protein; higher = weaker binding; RNA-MaP array; FMN 200 µM where present. Put shortly: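 Designs on Illumina sequencing-chip clusters, transcribed by stalled E. coli RNA polymerase, were exposed to SNAP-549-labelled MS2 coat protein in doubling steps from 0.7 or 1.5 nM up to 3 µM, without and then with constant ligand. The buffer held 100 mM Tris-HCl pH 7.5, 80 mM KCl, 4 mM MgCl2, BSA, DTT, yeast tRNA and Tween-20. Apparent Kd values are medians of filtered per-cluster binding-curve fits to green signal normalised to red-channel RNA signal and control-cluster median Fmax.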

Where [1] appears, read: designed as: ON switch for flavin mononucleotide, no ligand.
[2] abbreviates: ligand present: flavin mononucleotide, designed as: ON switch for flavin mononucleotide.
Where [3] appears, read: designed as: OFF switch for flavin mononucleotide, no ligand.
Setting [4] is: ligand present: flavin mononucleotide, designed as: OFF switch for flavin mononucleotide.

Regarding “GGGAGACAUGAGGAUCACCCAUGUGAAAACGUGCGAGGAUAUCAAUGGAAACCAUACUGUUGAGAAGGCGUUUGUC”, the “apparent Kd” value reads like this: under setting [1], 0.1 µM; under setting [2], 0.055 µM.
Turning to “CUUUUGUGAGGAUAUCAGUAUUAAAAAAAUAAAAUUACUACUGAGAAGGCACAUGAGGAUCACCCAUGUUCCUC”, the “apparent Kd” value by setting is: under setting [3], 0.0327 µM; under setting [4], 0.168 µM.
For “AUAUAGAUGGUCAGGAUAUGCUAGUGGUAACAGUAGCAGAAGGGACAUGAGGAUCACCCAUGUAGAUACUGCUC”, the “apparent Kd” value under setting [3] was determined as 0.018 µM and the “apparent Kd” value under setting [4] turned out to be 0.0322 µM.
With “UUAAUUUGAUGAUAUUAUGACAUUAGAAGGCUGUACAUGUUGAUACAUGAGGAUCACCCAUGUAUAGAGGAUAUAGACAAUUUU”, the “apparent Kd” value runs as follows: under setting [3], 0.0409 µM; under setting [4], 0.0917 µM.
With “UGCGCUGAGGGAGGAUAUGACAUGAGGAUCACCCAUGUGGUAGGUUUCUUGUCAGAAGGCCCGCAUGUACCGAAUUAGGUUCGU”, the “apparent Kd” value was 0.112 µM under setting [3] and 0.0183 µM under setting [4].
As for “AUCAGCUCGUCAGGAUAUACGUCACUGCGUGAGCAGUGUGGUAAGAUCACAUGAGGAUCACCCAUGUAGAAGGGACGAGCUGAU”, the “apparent Kd” value by setting is: under setting [3], 0.0136 µM; under setting [4], 0.271 µM.
As to “AUGUUUCAUGUAGGAUAUGCAUACUGUUAGUAUGCAGAAGGACAUGAGGAUCACCCAUGUAUAUUAUCAUUACAUAUCAUACAU”, the “apparent Kd” value reads like this: under setting [3], 0.0604 µM; under setting [4], 0.492 µM.
Turning to “AAUAAACAUGAGGAUCACCCAUGUAAUAUAAAUGGAGGAUAUGCAAUUAUUAAUUAUUAAGUAGAAGGUCGAAUAA”, the “apparent Kd” value by setting is: under setting [1], 0.0739 µM; under setting [2], 0.0736 µM.
Take “GGUUGGCGAGGAUAUACAUGAGGAUCACCCAUGUGGUCCUGUGGCUGGUAAAACCUUUGUAGAAGGCGCGGGUC”: the “apparent Kd” value stood at 0.215 µM under setting [3] and 0.24 µM under setting [4].
With “UUCAUGUUAGGAUAUUCCGCCACAGAGAAAGUCUGUGGAAUGAAGAAGGGACAUGAGGAUCACCCAUGUUCCAA”, the “apparent Kd” value under setting [3] is 0.0151 µM and the “apparent Kd” value under setting [4] came out at 0.0159 µM.
Take “GCUGUCGCAUGAGGAUAUGGUCAGCUUUGCUGACCAGAAGGCAUGUCAAUAGACAUGAGGAUCACCCAUGUAGUAAAGGCGGCU”: the “apparent Kd” value was found to be 0.38 µM under setting [1] and 0.0378 µM under setting [2].
Consider “AGUAAGAUGCAGAAGGUGUCAGCGAGAGCUACGACAUGAGGAUCACCCAUGUACUAGUGAGAGUACAAGGAUAUGCAUCUUACA”, for which the “apparent Kd” value by setting is: under setting [1], 0.0763 µM; under setting [2], 0.00854 µM.
In the case of “AUAUCUUACCAAGGAUAUUUAAGAUUUGUGUAGACAUGAGGAUCACCCAUGUGGCCUUAGUCACGGGAGAAGGUGGUUUGAUAU”, the “apparent Kd” value reads like this: under setting [1], 0.878 µM; under setting [2], 0.493 µM.
On to “UGUCGGAGCAGAGGAUAUAACAUGAGGAUCACCCAUGUAAUAAGAUCAAGCUGGAAACAGCAAUGUUAGAAGGCUGCUCCGACA”, for which the “apparent Kd” value worked out at 0.219 µM under setting [3] and 1.01 µM under setting [4].
Consider “GUCGUGUGAGGAUAUGGAUAGUAGCAGUGGCGGUCGGCGACCUAGAAGGCACAUGAGGAUCACCCAUGUAAGAG”, for which the “apparent Kd” value amounted to 0.0406 µM under setting [3] and 0.0378 µM under setting [4].
The matching figures for “GGUAAAGGCAGCCUCUACCCUGCACAUGAGGAUCACCCAUGUAAGGAUAUCGCCGCGGUAAUGGUCGAGAAGGUAUAUCGGGUU”: 0.0159 µM and 0.0466 µM.
On to “UAUGGGUGUGUGAGGAUAUACGAAGGCAGUGGCCAGUAGAAGGUACAUGAGGAUCACCCAUGUGUCCAAAAGUG”, for which the “apparent Kd” value was determined as 0.0141 µM under setting [3] and 0.0184 µM under setting [4].
The matching figures for “CAAGUGUCAGGAUAUACAUGAGGAUCACCCAUGUGUCUUUGUGAUCGUAGGGUGCACCGUAGAAGGGACACUCC”: 0.0704 µM and 0.127 µM.
For “GCGUGUAUAAGAUUUAUAAAACAGUCAGAAGGUGAUAAGACGACAUGAGGAUCACCCAUGUAAUUCAAGGAUAUGAUAAUACGC”, the “apparent Kd” value is 0.0538 µM under setting [1] and 0.0133 µM under setting [2].
The corresponding values for “GGAUACAUACAGAAGGAUAUGAGAACAAAGACAUGAGGAUCACCCAUGUACAAAAGGUGGAACAAUCAGAAGGUCUAAACAACAAA” are 0.0722 µM and 0.0612 µM.
Turning to “UGUCGGAGCAGAGGAUAUUACAUGAGGAUCACCCAUGUAUGAACCAAUAGCGGGAAACAGCAAUGUAAGAAGGCUGCUCCGACA”, the “apparent Kd” value is, setting by setting: under setting [3], 0.0346 µM; under setting [4], 0.14 µM.
As for “AAUAUGUUGCAGAAGGUUAUAUUUUUUUAGUACCUCAUGACAUGAGGAUCACCCAUGUUUUUGUUGAAGGAUAUGCAAUAUAUU”, the “apparent Kd” value runs as follows: under setting [3], 0.0171 µM; under setting [4], 0.0143 µM.
For “UAGUAUCAACGAGGAUAUAAUAUGUUCAAUUUUUUAUAUUGUUUACAUGAGGAUCACCCAUGUUAUUAGAAGGCGUAUGGGAUU”, the “apparent Kd” value by setting is: under setting [1], 0.0618 µM; under setting [2], 0.0477 µM.
As for “AAUUACAGAGGAUAUGCGCGGUAAAACAUGAGGAUCACCCAUGUGAUACCUGCAUGACCGGCAGAAGGCUGCGUUU”, the “apparent Kd” value runs as follows: under setting [3], 0.0223 µM; under setting [4], 0.108 µM.
On to “AUUAACUACAUAGGAUAUUGAUACAUGAGGAUCACCCAUGUCACGUAUUUAUAUUAAACAUUUGACAAGAAGGAUGUGGUUACA”, for which the “apparent Kd” value by setting is: under setting [1], 0.0172 µM; under setting [2], 0.00701 µM.
Consider “AAUAAUAAGGAGGAUAUCGUAUCGGAAACGAUACGAGAAGGUCUAACAUGAGGAUCACCCAUGUUCCUCAAUAA”, for which the “apparent Kd” value by setting is: under setting [3], 0.0408 µM; under setting [4], 0.0546 µM.
“CGAUAACAUAGUUAUCCGUAACGGACAUGAGGAUCACCCAUGUAGGAUAUGUUACUCAACGAGUAACAGAAGGACAUGAGUCCU”: the “apparent Kd” value by setting is: under setting [3], 0.0118 µM; under setting [4], 0.054 µM.
“AAUGAGCAGUAGAAGGCAUGUCUACGGACAUGAGGAUCACCCAUGUUGUGAAUCCGAAAGGAGCAUGAGGAUAUACUGCUCUAA”: the “apparent Kd” value was 0.0707 µM under setting [1] and 0.0147 µM under setting [2].
With “UGAUAACAUGUAGGAUAUCCAGCAUUGACCAUCGGAGAAGGACAUGAGGAUCACCCAUGUACCGAUACAAUGGGAUAUGGGAAU”, the “apparent Kd” value was 0.0201 µM under setting [3] and 0.0272 µM under setting [4].
Take “AGAAGACAUGAGGAUCACCCAUGUGCACGUGGAGGAGGAUAUGCUAGUAGAAGAUAGAAUGCAGAAGGCCUAAGAA”: the “apparent Kd” value is 0.088 µM under setting [1] and 0.0856 µM under setting [2].
“GCCCGAUCCACGUUGGGCCCAGACAGAAGGGCACACGGUCUAAGUCACAUGAGGAUCACCCAUGUGCAGGAUAUGUCUCGACUC”: the “apparent Kd” value under setting [3] was 0.00763 µM and the “apparent Kd” value under setting [4] amounted to 0.0259 µM.
On to “UGUAAUUAGUAAGGAUAUACUAGUGAUUAGCUUGUAGAAGGUACAGUCUUAUGUAUAACAAAUUAACAUGAGGAUCACCCAUGU”, for which the “apparent Kd” value under setting [1] came to 0.0102 µM and the “apparent Kd” value under setting [2] came out at 0.00874 µM.
For “AGGCGACAUGAGGAUCACCCAUGUGAGGAUAUCGAACUCUACUGUUGUGAGAGUAAGGCGAGAAGGCACACAGU”, the “apparent Kd” value by setting is: under setting [3], 0.0227 µM; under setting [4], 0.0253 µM.
As for “GCGCCAUUGCAAGGAUAUCCUACAGAGGGUGCAGGAGAAGGUGCAUUGGUGAGACUAUAGGACAUGAGGAUCACCCAUGUACCU”, the “apparent Kd” value reads like this: under setting [1], 0.0148 µM; under setting [2], 0.0179 µM.
As for “ACAUGAUAUGUAGGAUAUCACAUUAAUUGUUUUAUAAUUGUAUUUAGGAUUUGAGAAGGACAUUUACAUGAGGAUCACCCAUGU”, the “apparent Kd” value runs as follows: under setting [3], 0.0158 µM; under setting [4], 0.0113 µM.
For “CUUCGUAUAGAGGAUAUAGGUUACUUCGGUAUCCUAGAAGGCUGUACAUGAGGAUCACCCAUGUACUUCAGAUC”, the “apparent Kd” value runs as follows: under setting [3], 0.0112 µM; under setting [4], 0.0169 µM.
For “AAAAAACAUGAGGAUCACCCAUGUCAAAAGACGUGAGGAUAUGUACAGACUUCGGUCUGUACAGAAGGCACGAAAA”, the “apparent Kd” value was 0.0254 µM under setting [1] and 0.0212 µM under setting [2].
Take “GUCAGCUCGUGAGGAUAUACAUGUGCUGGAGACAGCAUUAAAUUUUUCACAUGAGGAUCACCCAUGUAGAAGGCACGAGCUGAU”: the “apparent Kd” value reads like this: under setting [3], 0.0184 µM; under setting [4], 0.0494 µM.
For the sequence “UGGAACUAGGGAGGAUAUGGGAAGAUACAUGAGGAUCACCCAUGUUUAAGAAUGCCGAGAGGCAACUAGAAGGCCCUAGUACCU”, the “apparent Kd” value worked out at 0.454 µM under setting [1] and 0.0203 µM under setting [2].
Take “AGACGGAGCAGAGGAUAUACAUGAGGAUCACCCAUGUAAAUGAAAGAUAGCAGCAAAGCUGCAAUGUAGAAGGCUGCUCCGUCA”: the “apparent Kd” value runs as follows: under setting [3], 0.0292 µM; under setting [4], 0.0838 µM.
“AUGCUAGUGUGAGGAUAUUAACAUGAGGAUCACCCAUGUUGGAAGAUCAUGACGAUCACGCAUGAUAAGAAGGUACAUUAGCAU”: the “apparent Kd” value came to 0.0408 µM under setting [3] and 0.0949 µM under setting [4].
Turning to “GGCGGAGACGUUAACAUGAGGAUCACCCAUGUCGAAGGAGAUGAGGAUAUCGCACACGAUGUGUGUGAGAAGGCAUGGUCUGCC”, the “apparent Kd” value amounted to 0.0674 µM under setting [1] and 0.0154 µM under setting [2].
The matching figures for “AUUUAAAUGUCAGGAUAUGUUAGUUUAUACUUAGUAGAAGGGAUAAUUAUACUCAAGUACAUGAGGAUCACCCAUGUUAAAUCA”: 0.021 µM and 0.0185 µM.
Take “AUCGUGAGUAAGGAUAUCACGCGACCCUUUCGGUGAGAAGGUGCCACAUGAGGAUCACCCAUGUGGGUCGUCGC”: the “apparent Kd” value runs as follows: under setting [3], 0.0156 µM; under setting [4], 0.0159 µM.
For the sequence “UUUACUUUGUAGAAGGGUGACAUGAGGAUCACCCAUGUGCGUCGCCUGAAAGACCAGGGUACGCCACAGGAUAUACAAAGUAAG”, the “apparent Kd” value was 0.0565 µM under setting [1] and 0.0404 µM under setting [2].
With “CCUGAGUCAGGAUAUUGUACCGGCCUGAAGCCAAGCCGACCCAAGAAGGGACAUGAGGAUCACCCAUGUGAAAA”, the “apparent Kd” value came out at 0.0213 µM under setting [3] and 0.0229 µM under setting [4].
Turning to “AUACAUGAGGAUCACCCAUGUUACUGGGUCUAUAUAGAACGUAGAAGGAUGAUAUUAUAAAUAUCAUAGGAUAUACUAUAUUGU”, the “apparent Kd” value reads like this: under setting [3], 0.0327 µM; under setting [4], 0.032 µM.
With “CACAUUUUAACAGGAUAUGUAAGGUUGUUUAUUAUUGCAUUUACAAUUAUUACAGAAGGGUUAUACAUGAGGAUCACCCAUGUG”, the “apparent Kd” value by setting is: under setting [1], 0.0153 µM; under setting [2], 0.0155 µM.

The values are drawn from the EternaBench riboswitch data.
